ChEMBL document CHEMBL1649558, “Antiviral activity of chloroquine against human coronavirus OC43 infection in newborn mice” (Antimicrob Agents Chemother, 2009)

Tests used:
Human coronavirus OC43 [1] = assay: Antiviral activity against Human coronavirus OC43 infected in new born C57BL/6 mouse assessed as survival rate at 15 mg/kg, sc transfered via placenta after administration to pregnant mouse; format: functional; settings: Betacoronavirus 1, sc, route subcutaneous
Human coronavirus OC43 [2] = assay: Antiviral activity against Human coronavirus OC43 infected in new born C57BL/6 mouse assessed as survival rate at 15 mg/kg, sc transfered via maternal milk after administration to pregnant mouse; format: functional; settings: Betacoronavirus 1, sc, route subcutaneous
Human coronavirus OC43 [3] = assay: Antiviral activity against Human coronavirus OC43 infected in human HRT18 cells after 4 days by qRT-PCR analysis; format: functional, cell-based; settings: Betacoronavirus 1, HRT-18, 96 h
Procedure, shortened: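 HRT-18 cells were seeded and grown 4 days, then infected with 1 × 10⁶ HCoV-OC43 copies/ml in MEM with 2% FCS, with chloroquine at 0.032–500 μM. After 4 days at 37°C in 5% CO₂, viral RNA in the supernatant was quantified by qRT-PCR against a cRNA standard curve. EC50 is the concentration halving the viral RNA increase relative to untreated infected cells.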

Human coronavirus OC43 [4] = assay: Antiviral activity against Human coronavirus OC43 infected in new born C57BL/6 mouse assessed as survival rate at 5 mg/kg, sc transfered via placenta after administration to pregnant mouse; format: functional; settings: Betacoronavirus 1, sc, route subcutaneous
Procedure, shortened: (§1)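 Pregnant C57BL/6 dams were given chloroquine subcutaneously (200 μl; 1, 5 or 15 mg/kg) prepartum or postpartum; controls were untreated. Five-day-old pups were inoculated intracerebrally with 1 × 10³ HCoV-OC43 copies in 10 μl. Mortality was monitored daily, and survivors were followed for 60 days. Survival is surviving pups over total pups; curves were compared by log-rank test.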

[5] = Selectivity index, ratio of CC50 for human HRT18 cells to EC50 for Human coronavirus OC43 infected in human HRT18 cells; format: toxicity, cell-based; settings: read-out: Ratio CC50/EC50
Procedure, shortened: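 Index = CC50/EC50. For the EC50, HRT-18 cells were seeded at 6 × 10⁴ per well and grown 4 days. They were then infected with 1 × 10⁶ OC43 copies/ml in 2% serum MEM with 0.032–500 μM compound for 4 days at 37°C. Supernatant RNA was measured by qRT-PCR against a cRNA standard curve. The CC50 came from the MTS viability assay at 4 days.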

Human coronavirus OC43 [6] = assay: Antiviral activity against Human coronavirus OC43 infected in pregnant C57BL/6 mouse assessed as survival rate at 1 mg/kg, sc administered prepartum; format: functional; settings: Betacoronavirus 1, sc, route subcutaneous; procedure, shortened: as §1
Human coronavirus OC43 [7] = assay: Antiviral activity against Human coronavirus OC43 infected in pregnant C57BL/6 mouse assessed as survival rate at 15 mg/kg, sc administered prepartum; format: functional; settings: Betacoronavirus 1, sc, route subcutaneous; procedure, shortened: as §1
Human coronavirus OC43 [8] = assay: Antiviral activity against Human coronavirus OC43 infected in human HRT18 cells assessed as decrease in viral load at 10 uM treated at the time of infection measured after 28 hrs by qRT-PCR analysis relative to control; format: functional
Procedure, shortened: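 Subconfluent HRT-18 monolayers were infected with 4 × 10⁷ HCoV-OC43 genome equivalents/ml, adsorbed 30 min, and washed five times with MEM. Chloroquine (10 μM) was added at infection or at later time points. Supernatant viral RNA was quantified by qRT-PCR at 28 h postinfection. Two independent experiments in duplicate; mean ± SEM.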

Human coronavirus OC43 [9] = assay: Antiviral activity against Human coronavirus OC43 infected in new born C57BL/6 mouse assessed as survival rate at 1 mg/kg, sc transfered via maternal milk after administration to pregnant mouse; format: functional; settings: Betacoronavirus 1, sc, route subcutaneous; procedure, shortened: as §1
Human coronavirus OC43 [10] = assay: Antiviral activity against Human coronavirus OC43 infected in new born C57BL/6 mouse assessed as survival rate at 1 mg/kg, sc transfered via placenta after administration to pregnant mouse; format: functional; settings: Betacoronavirus 1, sc, route subcutaneous; procedure, shortened: as §1
Human coronavirus OC43 [11] = assay: Antiviral activity against Human coronavirus OC43 infected in new born C57BL/6 mouse assessed as survival rate at 5 mg/kg, sc transfered via maternal milk after administration to pregnant mouse; format: functional; settings: Betacoronavirus 1, sc, route subcutaneous; procedure, shortened: as §1
[12] = Cytotoxicity against human HRT18 cells after 4 days by MTS assay; format: cell-based, HRT-18
Procedure, shortened: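 HRT-18 cells grown in MEM with 10% fetal calf serum, 1% L-glutamine and 1.4% sodium bicarbonate were exposed to a range of compound concentrations for 4 days at 37°C, 5% CO₂. Viable cells were quantified by MTS reduction to formazan, read at 492 nm. CC50 is the concentration reducing viability by 50%.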

Human coronavirus OC43 [13] = assay: Antiviral activity against Human coronavirus OC43 infected in pregnant C57BL/6 mouse assessed as survival rate at 5 mg/kg, sc administered postpartum; format: functional; settings: Betacoronavirus 1, sc, route subcutaneous; procedure, shortened: as §1
Human coronavirus OC43 [14] = assay: Antiviral activity against Human coronavirus OC43 infected in pregnant C57BL/6 mouse assessed as survival rate at 15 mg/kg, sc administered postpartum; format: functional; settings: Betacoronavirus 1, sc, route subcutaneous; procedure, shortened: as §1
Human coronavirus OC43 [15] = assay: Antiviral activity against Human coronavirus OC43 infected in pregnant C57BL/6 mouse assessed as survival rate at 1 mg/kg, sc administered postpartum; format: functional; settings: Betacoronavirus 1, sc, route subcutaneous; procedure, shortened: as §1
Human coronavirus OC43 [16] = assay: Antiviral activity against Human coronavirus OC43 infected in pregnant C57BL/6 mouse assessed as survival rate at 5 mg/kg, sc administered prepartum; format: functional; settings: Betacoronavirus 1, sc, route subcutaneous; procedure, shortened: as §1

`CCN(CC)CCCC(C)Nc1ccnc2cc(Cl)ccc12.O=P(O)(O)O.O=P(O)(O)O` (stereo unspecified) [CHLOROQUINE PHOSPHATE] gave a survival at 15 mg/kg (Human coronavirus OC43 [1]) of 100%, a survival at 15 mg/kg (Human coronavirus OC43 [2]) of 97.4% and an EC50 (Human coronavirus OC43 [3]) of 0.306 µM. It also gave a survival at 5 mg/kg (Human coronavirus OC43 [4]) of 92.9%, a selectivity ratio [5] of 1370 and a survival at 1 mg/kg (Human coronavirus OC43 [6]) of 33.3%. The survival at 15 mg/kg (Human coronavirus OC43 [7]) was 100%, the “fold change (FC)” value (Human coronavirus OC43 [8]) was 100 and the survival at 1 mg/kg (Human coronavirus OC43 [9]) was 0%. The survival at 1 mg/kg (Human coronavirus OC43 [10]) was 33.3%, the survival at 5 mg/kg (Human coronavirus OC43 [11]) was 83.3% and the CC50 at 96 h [12] was 419 µM. The survival at 5 mg/kg (Human coronavirus OC43 [13]) was 83.3%, the survival at 15 mg/kg (Human coronavirus OC43 [14]) was 97.4% and the survival at 1 mg/kg (Human coronavirus OC43 [15]) was 0%. The survival at 5 mg/kg (Human coronavirus OC43 [16]) was 92.9%.
